Consider 17 compounds from ChEMBL document CHEMBL3826973, “Binding characterization, synthesis and biological evaluation of RXRα antagonists targeting the coactivator binding site” (Bioorg Med Chem Lett, 2016).

The source made the active and inactive calls. No cut-off for these calls is given here.

Assay [1] concerns the target T1, Retinoic acid receptor RXR-alpha (Homo sapiens) (UniProt P19793).
T1 sequence (whole entry): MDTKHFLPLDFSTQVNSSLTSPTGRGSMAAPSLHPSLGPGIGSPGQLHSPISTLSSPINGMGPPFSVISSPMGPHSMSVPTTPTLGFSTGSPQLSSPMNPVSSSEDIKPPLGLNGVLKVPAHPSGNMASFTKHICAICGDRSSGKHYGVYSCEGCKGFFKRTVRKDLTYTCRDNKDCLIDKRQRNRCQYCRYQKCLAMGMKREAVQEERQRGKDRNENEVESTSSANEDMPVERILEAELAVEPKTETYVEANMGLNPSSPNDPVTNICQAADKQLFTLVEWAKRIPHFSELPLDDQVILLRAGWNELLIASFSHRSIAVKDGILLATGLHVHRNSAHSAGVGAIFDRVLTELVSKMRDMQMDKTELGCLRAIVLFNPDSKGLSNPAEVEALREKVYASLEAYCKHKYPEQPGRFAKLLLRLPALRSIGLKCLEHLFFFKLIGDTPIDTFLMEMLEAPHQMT
Kind of assay: Antagonist activity at RXRalpha (unknown origin) expressed in HEK293T cells assessed as inhibition of receptor transactivation at 10 uM after 12 hrs in presence of 9-cis-RA by luciferase reporter gene assay relative to control. The class given is cell-based. As to conditions: HEK-293T. In a few lines: (§1)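 HEK-293T cells cotransfected with pG5-Luc reporter and an RXRα expression vector. Cells were treated with 9-cis-RA (10^-7 M) plus test compound for 12 h, and luciferase activity was read. The assay was run either as a single-concentration screen scored as % inhibition or at the indicated concentrations for dose-response.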

The target of assay [2] is T1, Retinoic acid receptor RXR-alpha (Homo sapiens). Kind of assay: Antagonist activity at RXRalpha (unknown origin) expressed in HEK293T cells assessed as inhibition of receptor transactivation at 10 to 30 uM after 12 hrs in presence of 9-cis-RA by luciferase reporter gene assay. The class given is cell-based. As to conditions: HEK-293T. An outline of the steps:
as §1

Assay [3] has the same target. Kind of assay: Binding affinity to RXRalpha-LBD (unknown origin) at 0.01 to 5 uM measured up to 260 sec by surface plasma resonance method.
A short description of assay [4]: Binding affinity to RXRalpha-LBD E453A mutant (unknown origin) measured up to 300 sec by surface plasma resonance method. Also noted: species or system Homo sapiens.
For the next assay, the species on record is Homo sapiens. Kind of assay: Ratio of Kd for RXRalpha-LBD E453A mutant (unknown origin) to Kd for RXRalpha-LBD (unknown origin).
Assay [5] has as its target T1, Retinoic acid receptor RXR-alpha (Homo sapiens). Kind of assay: Binding affinity to RXRalpha-LBD (unknown origin) at 10 uM measured up to 201 sec in presence of 9-cis-RA by surface plasma resonance method.
Assay [6] addresses T2, Retinoic acid receptor RXR-alpha (Homo sapiens, UniProt P19793).
T2 sequence (P19793 whole entry): T1 sequence (whole entry)
Description: Binding affinity to RXRalpha-LBD (unknown origin) measured up to 300 sec by surface plasma resonance method. An outline of the steps:
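Surface plasmon resonance with the RXRα ligand-binding domain as the binding partner; affinity expressed as a dissociation constant (Kd).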

Assay [7] concerns the target T2, Retinoic acid receptor RXR-alpha.
Assay [8] has as its target T1, Retinoic acid receptor RXR-alpha (Homo sapiens). Conditions: HepG2, 20 ug/ml.

`COc1ccc(/C=N/NC(=O)CSc2nc3ccccc3o2)c(O)c1`: in assay [1], the inhibition stood at 57.3%. Turning to `O=C(CSc1nc2ccccc2o1)N/N=C/c1cccc(F)c1`, the inhibition in [1] stood at 13.8%.

For `O=C(CSc1nc2ccccc2o1)N/N=C/c1ccccc1F`, the inhibition in [1] came to 13%. For `O=C(CSc1nc2ccccc2o1)N/N=C/c1ccc(O)c(O)c1O`, the inhibition in [1] came out at 24.3%.

For `O=C(CSc1nc2ccccc2o1)N/N=C/c1ccc(OCc2ccccc2)cc1O`, the inhibition in assay [1] stood at 43.9%. Take `COc1ccc2c(C)cc(=O)oc2c1/C=N/NC(=O)CSc1nc2ccccc2s1` (mixture of isomers): in [2], the inhibition result was “inactive”. Moreover, the outcome in assay [3] was inactive.

Regarding `O=C(CSc1nc2ccccc2o1)N/N=C/c1ccc(F)cc1O`, in [1], the inhibition came out at 33.2%. The same measure, in the same setting: then `O=C(CSc1nc2ccccc2o1)N/N=C/c1ccc(O)cc1O`, with 25.2%. In turn, `Cc1cc(=O)oc2c(/C=N/NC(=O)CSc3nc4ccccc4s3)c(O)ccc12` gave a Kd in [4] of 3610 nM. The Ratio in the assay filed under Homo sapiens worked out at 10. The outcome in assay [5] was Active. For `O=C(CSc1nc2ccccc2o1)N/N=C/c1cccc(O)c1O`, the inhibition in assay [1] came out at 39.6%. Take `O=C(CSc1nc2ccccc2o1)N/N=C/c1cccc(O)c1`: the inhibition in assay [1] is 16.2%. Regarding `CCN(CC)c1ccc(/C=N/NC(=O)CSc2nc3ccccc3o2)c(OC)c1`, the inhibition in assay [1] worked out at 17.9%. Still for that read-out and setting: then `CCN(CC)c1ccc(/C=N/NC(=O)CSc2nc3ccccc3o2)cc1`, with 19.3%; and `O=C(CSc1nc2ccccc2o1)N/N=C/c1ccc([N+](=O)[O-])cc1`, with 12.7%. As to `CCN(CC)c1ccc(/C=N/NC(=O)CSc2nc3ccccc3o2)c(O)c1` (mixture of isomers), the inhibition in assay [1] was determined as 74.1%. This compound displayed a Kd in assay [6] of 910 nM. In assay [7], this compound gave an IC50 of 2810 nM. Also, in assay [8], the inhibition result was “Active”. `O=C(CSc1nc2ccccc2o1)N/N=C/c1ccc(OCc2ccccc2)cc1`: in assay [1], the inhibition came to 3.7%.

As for `Cc1cccc(/C=N/NC(=O)CSc2nc3ccccc3o2)c1`, the inhibition in [1] worked out at 47.9%.
